Tests used:
[1] = Inhibition of Plasmodium falciparum recombinant His6-tagged GSK-3 expressed in Escherichia coli using GS-1 peptide as substrate after 30 mins by scintillation counting analysis in presence of gamma-33P-ATP
Procedure, shortened: (§1)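 His6-tagged recombinant GSK-3 expressed in E. coli (TOP10/pBAD-Thio-TOPO for P. falciparum and T. gondii, arabinose-induced; BL21(DE3)-pRARE2/pET15 for C. parvum, IPTG at 15 °C), Ni-NTA purified. Assayed with 40 μM GS-1 phosphopeptide, 15 μM γ-33P-ATP in pH 7.5 Tris buffer with MgCl2, EGTA, DTT, heparin, BSA; 30 min, 30 °C; P81 paper, phosphoric acid washes, scintillation counting. DMSO controls; dose-response IC50, triplicate points.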

[2] = molecular target: Serine/threonine-protein kinase PAK 4 (Homo sapiens) (UniProt O96013); assay: Inhibition of PAK4 (unknown origin) at 10 uM
Chain of Serine/threonine-protein kinase PAK 4 (Homo sapiens) (O96013 whole entry, looked up): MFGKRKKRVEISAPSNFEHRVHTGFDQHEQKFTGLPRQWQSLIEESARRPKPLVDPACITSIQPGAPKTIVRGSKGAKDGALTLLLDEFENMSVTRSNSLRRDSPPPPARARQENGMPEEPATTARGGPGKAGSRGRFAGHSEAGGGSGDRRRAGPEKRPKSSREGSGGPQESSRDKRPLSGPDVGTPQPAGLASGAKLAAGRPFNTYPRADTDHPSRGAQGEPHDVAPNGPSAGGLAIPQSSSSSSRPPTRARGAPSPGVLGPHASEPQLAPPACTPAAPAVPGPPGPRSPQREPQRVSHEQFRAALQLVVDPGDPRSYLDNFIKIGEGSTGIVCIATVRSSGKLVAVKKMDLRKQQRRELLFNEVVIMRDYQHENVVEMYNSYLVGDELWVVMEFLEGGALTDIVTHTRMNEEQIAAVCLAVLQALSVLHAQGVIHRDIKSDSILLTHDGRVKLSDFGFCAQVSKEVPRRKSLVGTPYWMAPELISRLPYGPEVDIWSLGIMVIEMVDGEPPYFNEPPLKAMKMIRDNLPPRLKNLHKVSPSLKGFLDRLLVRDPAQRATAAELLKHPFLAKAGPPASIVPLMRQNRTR
Procedure, shortened: (§2)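 Dundee human kinase selectivity panel (77 kinases); test compound at 1 and 10 μM, percentage kinase inhibition recorded.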

[3] = molecular target: Dual specificity mitogen-activated protein kinase kinase 1 (Homo sapiens) (UniProt Q02750); assay: Inhibition of MKK1 (unknown origin) at 10 uM; procedure, shortened: as §2
Chain of Dual specificity mitogen-activated protein kinase kinase 1 (Homo sapiens) (Q02750 whole entry): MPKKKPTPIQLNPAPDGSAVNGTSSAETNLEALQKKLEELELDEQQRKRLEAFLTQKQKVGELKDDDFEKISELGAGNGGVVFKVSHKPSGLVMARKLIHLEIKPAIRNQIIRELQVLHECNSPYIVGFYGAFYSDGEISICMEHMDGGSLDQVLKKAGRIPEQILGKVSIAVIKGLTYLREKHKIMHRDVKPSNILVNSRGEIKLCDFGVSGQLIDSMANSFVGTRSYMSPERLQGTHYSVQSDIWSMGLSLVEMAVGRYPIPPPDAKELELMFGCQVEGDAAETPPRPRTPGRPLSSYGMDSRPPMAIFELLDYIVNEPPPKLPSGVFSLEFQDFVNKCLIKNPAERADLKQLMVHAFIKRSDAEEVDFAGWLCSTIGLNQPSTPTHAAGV

[4] = molecular target: T1, Inhibitor of nuclear factor kappa-B kinase subunit epsilon (Homo sapiens) (UniProt Q14164); assay: Inhibition of IKK-epsilon (unknown origin) at 10 uM; procedure, shortened: as §2
T1 sequence (whole entry): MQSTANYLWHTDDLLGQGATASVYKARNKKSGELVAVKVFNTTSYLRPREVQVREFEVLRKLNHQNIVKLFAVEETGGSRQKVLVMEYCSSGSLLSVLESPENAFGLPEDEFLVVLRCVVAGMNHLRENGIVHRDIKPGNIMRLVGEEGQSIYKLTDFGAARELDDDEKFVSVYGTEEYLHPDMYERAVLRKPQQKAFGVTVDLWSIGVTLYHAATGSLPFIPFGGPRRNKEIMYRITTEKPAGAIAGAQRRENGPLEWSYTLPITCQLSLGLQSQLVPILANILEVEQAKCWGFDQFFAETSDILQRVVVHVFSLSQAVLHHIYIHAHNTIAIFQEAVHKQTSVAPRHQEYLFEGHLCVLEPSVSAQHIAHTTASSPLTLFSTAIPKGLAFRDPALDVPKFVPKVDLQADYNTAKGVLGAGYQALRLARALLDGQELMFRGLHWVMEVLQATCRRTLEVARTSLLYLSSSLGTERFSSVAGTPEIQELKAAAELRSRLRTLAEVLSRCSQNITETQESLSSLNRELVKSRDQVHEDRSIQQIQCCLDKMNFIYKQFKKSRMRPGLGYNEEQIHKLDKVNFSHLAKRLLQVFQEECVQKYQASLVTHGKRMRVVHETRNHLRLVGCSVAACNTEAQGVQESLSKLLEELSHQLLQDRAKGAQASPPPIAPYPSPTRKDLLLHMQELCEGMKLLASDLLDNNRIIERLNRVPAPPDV

[5] = Inhibition of Leishmania donovani GSK-3
[6] = Inhibition of Trypanosoma brucei GSK-3
[7] = Inhibition of Trypanosoma cruzi GSK-3
[8] = Inhibition of Cryptosporidium parvum recombinant His6-tagged GSK-3 expressed in Escherichia coli using GS-1 peptide as substrate after 30 mins by scintillation counting analysis in presence of gamma-33P-ATP; procedure, shortened: as §1

Which IC50 [1] does the source give for N#Cc1c(N)nc2sc(C(=O)c3cccc(Cl)c3)c(N)c2c1-c1ccccc1Cl here?
The IC50 was 480 nM.

What about the inhibition [2] of the same compound?
Its inhibition is over 50%.

And the inhibition [3]?
The inhibition was over 50%.

And the inhibition [4]?
The inhibition was over 50%.

And the IC50 [5]?
Its IC50 is 72 µM.

What about the IC50 [6] of the same compound?
The IC50 was over 100 µM.

What about the IC50 [7] of the same compound?
The IC50 was over 100 µM.

What about the IC50 [8] of the same compound?
Its IC50 is over 100 µM.
